Measurements of several laboratories.
Protocols differ between the studies behind these lines.
gag-pol reverse transcriptase: Gag-Pol polyprotein, reverse transcriptase (gag-pol, Human immunodeficiency virus 1, UniProt P03366)
OPRD1: Delta-type opioid receptor (OPRD1, Homo sapiens, UniProt P41143)
ADRA2A: Alpha-2A adrenergic receptor (ADRA2A, Homo sapiens, UniProt P08913)
OGT: UDP-N-acetylglucosamine--peptide N-acetylglucosaminyltransferase 110 kDa subunit (OGT, Homo sapiens, UniProt O15294)
HTR3A: 5-hydroxytryptamine receptor 3A (HTR3A, Homo sapiens, UniProt P46098)

SMILES | target | assay | conditions | IC50
CC(C)c1ccc(O)c(=O)c(O)c1 | gag-pol reverse transcriptase | enzyme activity, inhibitor, FRET | – | 0.308 µM
Cc1cn([C@@H]2C=C[C@H](OC(P(=O)(O)O)P(=O)(O)O)C2)c(=O)[nH]c1=O (relative stereo) | gag-pol reverse transcriptase | enzyme activity, inhibitor, radiometric | – | 204 µM
CCCC[C@H](CNCc1ccccc1)N1CCN(CC(C)C)[C@H](Cc2ccc(O)cc2)C1 | OPRD1 | cell-free assay | – | > 10 µM
CCN(CC)C(=O)C1CN2CCc3cc(OC)c(OC)cc3C2CC1OC(C)=O (stereo not drawn) | ADRA2A | calcium signal, antagonist | – | 0.45 µM
CCC[C@H](CN[C@H](CNC)Cc1ccc(O)cc1)NCCC1CCCC1 | OPRD1 | cell-free assay | – | > 10 µM
CC(C)Cc1ccc([C@H](C)C(=O)O)cc1 | Histone acetyltransferase p300 (EP300, Homo sapiens, UniProt Q09472) | enzyme activity, inhibitor, mobility shift | – | ~6000 µM
COc1ncccc1-c1cnn2ccc(N3CCN(C(=O)OC(C)C)CC3)nc12 | ADRA2A | cell-free assay | – | > 30 µM
CNC[C@H](Cc1ccc(O)cc1)NC[C@H](Cc1ccc(O)cc1)NCC1CCCCCC1 | OPRD1 | cell-free assay | – | > 10 µM
CC[C@H](C)[C@H](NC(=O)[C@H](CO)NC(=O)[C@H](Cc1ccc(O)cc1)NC(=O)[C@H](CCCCN)NC(=O)[C@@H]1CCCN1C(=O)[C@H](CCSC)NC(=O)[C@H](Cc1ccccc1)NC(=O)[C@H](CCSC)NC(=O)[C@@H](NC(=O)[C@@H]1CCCN1C(=O)[C@H](Cc1ccccc1)NC(=O)[C@H](CC(=O)O)NC(=O)CN)C(C)C)C(=O)N[C@H](C(=O)N[C@@H](Cc1ccccc1)C(=O)N[C@@H](CCCCN)C(=O)N[C@@H](CCCCN)C(=O)O)[C@@H](C)CC | OGT | enzyme activity, inhibitor, fluorescence | – | 16 µM
CC(CCc1ccccc1)NC(C)C(O)c1ccc(O)cc1 (stereo not drawn) | ADRA2A | ligand displacement, radioligand | – | 9.39 µM
C[C@@H](NC(=O)[C@@H](N)Cc1ccc(O)cc1)C(=O)NCC(=O)N[C@H](CC(=O)NNC(=O)C[C@H](Cc1ccccc1)NC(=O)CNC(=O)[C@@H](C)NC(=O)[C@@H](N)Cc1ccc(O)cc1)Cc1ccccc1 | OPRD1 | ligand displacement, radioligand | – | 0.00145 µM
O=c1c(O)c(-c2ccc(O[C@@H]3O[C@H](CO)[C@@H](O)[C@H](O)[C@H]3O)c(O)c2)oc2cc(O)cc(O)c12 | Carbonic anhydrase 2 (CA2, Homo sapiens, UniProt P00918) | enzyme activity, inhibitor, absorbance | – | 0.0194 µM
CCOC(=O)c1cncn1C(C)c1ccc(C2(C(F)(F)F)N=N2)cc1 (stereo not drawn) | HTR3A | ion current, two-electrode voltage clamp | oocytes | 9 µM
CC(C)[C@@H]1CN([C@@H](CNCc2ccccc2)C(C)C)CCN1CCc1ccccc1 | OPRD1 | cell-free assay | – | > 10 µM
CCCCCCCCC[C@@H]1CC(=O)NCC(=O)N[C@H](Cc2ccc(O)cc2)C(=O)NCC(=O)N[C@@H](Cc2ccccc2)C(=O)O1 | OPRD1 | ligand displacement, radioligand | – | 38 µM
CC[C@H](C)[C@H](NC(=O)[C@H](CO)NC(=O)[C@H](Cc1ccc(O)cc1)NC(=O)[C@H](CCCCN)NC(=O)[C@@H]1CCCN1C(=O)[C@H](CCSC)NC(=O)[C@H](Cc1ccccc1)NC(=O)[C@H](CCSC)NC(=O)[C@@H](NC(=O)[C@@H]1CCCN1)C(C)C)C(=O)N[C@H](C(=O)N[C@@H](Cc1ccccc1)C(=O)O)[C@@H](C)CC | OGT | enzyme activity, inhibitor, fluorescence | – | 20 µM
CNC[C@@H](Cc1ccc(O)cc1)N1CCN(CCc2cccc(C)c2)[C@@H](C(C)C)C1 | OPRD1 | cell-free assay | – | > 10 µM
CN1CCC(=C2c3ccccc3CCc3sccc32)CC1 | ADRA2A | ligand displacement, radioligand | – | 0.577 µM
CCC[C@H](CNC)NC[C@H](Cc1ccc(O)cc1)NCCC1CCCC1 | OPRD1 | cell-free assay | – | > 10 µM
CN1CCN(C2=Nc3ccccc3Oc3ccc(Cl)cc32)CC1 | HTR3A | ligand displacement, radioligand | – | 0.377 µM
Cc1cn([C@@H]2CC[C@H](OC(C(=O)O)C(=O)O)C2)c(=O)[nH]c1=O (relative stereo) | gag-pol reverse transcriptase | enzyme activity, inhibitor, radiometric | – | 42 µM
